In brackets after ≈: the same amount, converted by molar mass.
Legend:
[1] = system: Aspergillus terreus; experiment: Antifungal activity against Aspergillus terreus by EUCAST method; format: functional
[2] = system: Aspergillus fumigatus; experiment: Antifungal activity against Aspergillus fumigatus by EUCAST method; format: functional
[3] = system: Penicillium sp.; experiment: Antifungal activity against Penicillium species by EUCAST method; format: functional
[4] = system: Talaromyces marneffei; experiment: Antifungal activity against Penicillium marneffei; format: functional
[5] = system: Trichosporon asahii; experiment: Antifungal activity against Trichosporon asahii; format: functional
Procedure, shortened: (§1)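 Nonfermentative yeasts were tested by the EUCAST microdilution recommendations with one change: plates were sealed and agitated at 350 rpm and 30°C for 48 h.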

[6] = system: Sporothrix schenckii; experiment: Antifungal activity against Sporothrix schenckii; format: functional
Procedure, shortened: (§2)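 Broth microdilution following the EUCAST reference procedure for spore-forming moulds, in flat-bottom plates with RPMI 1640 plus 2% glucose. Inoculum was 2 × 10^5 to 5 × 10^5 CFU/ml. MICs were read visually at 24 and 48 h as 100% growth reduction versus a drug-free control for polyenes and azoles. MEC was used for caspofungin. Tests were run in duplicate and repeated twice.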

[7] = system: Scedosporium apiospermum; experiment: Antifungal activity against Scedosporium apiospermum; format: functional; procedure, shortened: as §2
[8] = system: Meyerozyma guilliermondii; experiment: Antifungal activity against Candida guilliermondii by EUCAST method; format: functional
Procedure, shortened: (§3)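 Broth microdilution in flat-bottom plates in RPMI 1640 with 2% glucose; inoculum 0.5 × 105 to 2.5 × 10^5 CFU/ml. MICs were read spectrophotometrically at 24 h. AMB endpoint: ≥90% growth reduction vs drug-free control well. Azole and CPF endpoint: 50% reduction in optical density. MFC was taken as the lowest concentration giving 99% killing.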

[9] = system: Rhizopus; experiment: Antifungal activity against Rhizopus species by EUCAST method; format: functional; procedure, shortened: as §2
[10] = system: Lichtheimia corymbifera; experiment: Antifungal activity against Absidia corymbifera; format: functional
[11] = Antifungal activity against Rhizopus microsporus var. oligosporus by EUCAST method; format: functional; procedure, shortened: as §2
[12] = Antifungal activity against Rhizopus microsporus var. oligosporus; format: functional; procedure, shortened: as §2
[13] = Antifungal activity against Rhinocladiella aquaspersa by EUCAST method; format: functional
Procedure, shortened: (§4)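 Dematiaceous fungi were tested by the EUCAST spore-forming mold reference procedure: flat-bottom microdilution plates, RPMI 1640 plus 2% glucose, inoculum 2 × 105 to 5 × 10^5 CFU/ml. Endpoints were read visually at 24 and 48 h. Polyenes and azoles: 100% growth reduction vs drug-free control. CPF: minimum effective concentration. Run in duplicate and repeated twice.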

[14] = system: Curvularia lunata; experiment: Antifungal activity against Curvularia lunata; format: functional
[15] = system: Curvularia lunata; experiment: Antifungal activity against Curvularia lunata by EUCAST method; format: functional; procedure, shortened: as §4
[16] = system: Rhizopus arrhizus; experiment: Antifungal activity against Rhizopus oryzae; format: functional; procedure, shortened: as §2
[17] = system: Candida parapsilosis; experiment: Antifungal activity against Candida parapsilosis by EUCAST method; format: functional; settings: Lodderomyces parapsilosis; procedure, shortened: as §3
[18] = system: Lichtheimia corymbifera; experiment: Antifungal activity against Absidia corymbifera by EUCAST method; format: functional
[19] = system: Meyerozyma guilliermondii; experiment: Antifungal activity against Candida guilliermondii; format: functional; procedure, shortened: as §3
[20] = system: Fusarium solani; experiment: Antifungal activity against Fusarium solani; format: functional
[21] = system: Geotrichum candidum; experiment: Antifungal activity against Geotrichum candidum by EUCAST method; format: functional
[22] = system: Rhizomucor; experiment: Antifungal activity against Rhizomucor species by EUCAST method; format: functional; procedure, shortened: as §2
[23] = system: Aspergillus terreus; experiment: Antifungal activity against Aspergillus terreus; format: functional
[24] = system: Cryptococcus gattii; experiment: Antifungal activity against Cryptococcus neoformans var. gattii by EUCAST method; format: functional, Cryptococcus bacillisporus
Procedure, shortened: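 EUCAST yeast microdilution, modified for nonfermentative yeasts: plates were sealed and agitated at 350 rpm and 30°C for 48 h.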

[25] = system: Mucor; experiment: Antifungal activity against Mucor species; format: functional
[26] = system: Scedosporium apiospermum; experiment: Antifungal activity against Scedosporium apiospermum by EUCAST method; format: functional; procedure, shortened: as §2
[27] = system: Candida albicans; experiment: Antifungal activity against Candida albicans; format: functional; procedure, shortened: as §3
[28] = system: Rhizomucor; experiment: Antifungal activity against Rhizomucor species; format: functional
[29] = Antifungal activity against Rhinocladiella aquaspersa; format: functional; procedure, shortened: as §4
[30] = system: Trichosporon inkin; experiment: Antifungal activity against Trichosporon inkin by EUCAST method; format: functional; procedure, shortened: as §1
[31] = system: Fusarium oxysporum; experiment: Antifungal activity against Fusarium oxysporum by EUCAST method; format: functional
[32] = system: Candida albicans; experiment: Antifungal activity against Candida albicans by EUCAST method; format: functional; procedure, shortened: as §3
[33] = system: Curvularia australiensis; experiment: Antifungal activity against Bipolaris australiensis by EUCAST method; format: functional; procedure, shortened: as §4
[34] = system: Lomentospora prolificans; experiment: Antifungal activity against Scedosporium prolificans; format: functional; procedure, shortened: as §2
[35] = system: Fusarium solani; experiment: Antifungal activity against Fusarium solani by EUCAST method; format: functional

## CC[C@@H]([C@H](C)O)n1ncn(-c2ccc(N3CCN(c4ccc(OC[C@@H]5CO[C@@](Cn6cncn6)(c6ccc(F)cc6F)C5)cc4)CC3)cc2)c1=O [POSACONAZOLE]
[1]
  MIC: 0.19 µg/mL (≈ 0.271 µM)
[2]
  MIC: 0.37 µg/mL (≈ 0.528 µM)
[3]
  MIC: 0.05 µg/mL (≈ 0.0713 µM)
[4]
  MFC: 0.25 µg/mL (≈ 0.357 µM)
[5]
  MFC: > 8 µg/mL
[6]
  MFC: 0.5 µg/mL (≈ 0.713 µM)
[7]
  MFC: 1 µg/mL (≈ 1.43 µM)
[8]
  MIC: 0.45 µg/mL (≈ 0.642 µM)
[9]
  MIC: 0.78 µg/mL (≈ 1.11 µM)
[10]
  MFC: 2 µg/mL (≈ 2.85 µM)
[11]
  MIC: 5.33 µg/mL (≈ 7.61 µM)
[12]
  MFC: > 8 µg/mL
[13]
  MIC: 0.06 µg/mL (≈ 0.0856 µM)
[14]
  MFC: 0.5 µg/mL (≈ 0.713 µM)
[15]
  MIC: 0.25 µg/mL (≈ 0.357 µM)
[16]
  MFC: 2 µg/mL (≈ 2.85 µM)
[17]
  MIC: 0.05 µg/mL (≈ 0.0713 µM)
[18]
  MIC: 0.29 µg/mL (≈ 0.414 µM)
[19]
  MFC: 0.25 µg/mL (≈ 0.357 µM)
[20]
  MFC: > 8 µg/mL
[21]
  MIC: 0.37 µg/mL (≈ 0.528 µM)
[22]
  MIC: 2.23 µg/mL (≈ 3.18 µM)
[23]
  MFC: 0.5 µg/mL (≈ 0.713 µM)
[24]
  MIC: 0.06 µg/mL (≈ 0.0856 µM)
[25]
  MFC: 2 µg/mL (≈ 2.85 µM)
[26]
  MIC: 1 µg/mL (≈ 1.43 µM)
[27]
  MFC: 0.12 µg/mL (≈ 0.171 µM)
[28]
  MFC: > 2 µg/mL
[29]
  MFC: 0.125 µg/mL (≈ 0.178 µM)
[30]
  MIC: 0.28 µg/mL (≈ 0.4 µM)
[31]
  MIC: 0.12 µg/mL (≈ 0.171 µM)
[32]
  MIC: 0.14 µg/mL (≈ 0.2 µM)
[33]
  MIC: 0.12 µg/mL (≈ 0.171 µM)
[34]
  MFC: > 8 µg/mL
[35]
  MIC: 1 µg/mL (≈ 1.43 µM)
